# Measured values reported in ChEMBL document CHEMBL1145020, “Synthesis and structure-activity relationships of 6,7-disubstituted 4-anilinoquinoline-3-carbonitriles. The design of an orally active, irreversible inhibitor of the tyrosine kinase activity of the epidermal growth factor receptor (EGFR) and the human epidermal growth factor receptor-2 (HER-2)” (J Med Chem, 2003).
# Test system: A-431
# Assay: Concentration required to inhibit growth of human carcinoma epidermoid (A431) cell line
# Type: functional, cell-based
# Details: not given
row,SMILES,IC50 [nM]
1,CCCN(CC#CC(=O)Nc1ccc2ncc(C#N)c(Nc3cccc(Br)c3)c2c1)CCC,240
2,COCCOCC#CC(=O)Nc1ccc2ncc(C#N)c(Nc3cccc(Br)c3)c2c1,270
3,C=C(CN(C)C)C(=O)Nc1cc2c(Nc3ccc(F)c(Cl)c3)c(C#N)cnc2cc1OCC,180
4,COC[C@@H]1CCCN1CC#CC(=O)Nc1ccc2ncc(C#N)c(Nc3cccc(Br)c3)c2c1,1200
5,COc1cc2ncc(C#N)c(Nc3cccc(Br)c3)c2cc1NC(=O)/C=C/CN(C)C,140
6,C=CC(=O)Nc1ccc2ncc(C#N)c(Nc3cccc(Br)c3)c2c1,360
7,CC#CC(=O)Nc1ccc2ncc(C#N)c(Nc3cccc(Br)c3)c2c1,5030
8,CN(C)C/C=C/C(=O)Nc1ccc2ncc(C#N)c(Nc3cccc(Br)c3)c2c1,450
9,CN(C)C/C=C/C(=O)Nc1ccc2ncc(C#N)c(Nc3ccc(F)c(Cl)c3)c2c1,150
10,COCC#CC(=O)Nc1cc2c(Nc3cccc(Br)c3)c(C#N)cnc2cc1OC,730

# The remaining compounds from weak to strong by IC50, led by results:
row,IC50 [nM],SMILES
1,5120,CC#CC(=O)Nc1cc2c(Nc3cccc(Br)c3)c(C#N)cnc2cc1OC
2,2520,COc1cc(NC(=O)/C=C/CN(C)C)cc2c(Nc3cccc(Br)c3)c(C#N)cnc12
3,310,C=CC(=O)Nc1cc2c(Nc3cccc(Br)c3)c(C#N)cnc2cc1OC
4,280,COCC#CC(=O)Nc1ccc2ncc(C#N)c(Nc3cccc(Br)c3)c2c1
5,140,CC(C)N(CC#CC(=O)Nc1ccc2ncc(C#N)c(Nc3cccc(Br)c3)c2c1)C(C)C
6,110,COc1cc2ncc(C#N)c(Nc3cccc(Br)c3)c2cc1NC(=O)C#CCN(C)C

# Test system: not listed separately
# Assay: Concentration required to inhibit growth of human carcinoma breast (SKBR3) cell line
# Type: functional
# Details: SK-BR-3
# Procedure, shortened: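 Cell growth inhibition measured from dose–response curves at five concentrations. […] Reported values average at least two determinations.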
row,SMILES,IC50 [nM]
1,CC(C)N(CC#CC(=O)Nc1ccc2ncc(C#N)c(Nc3cccc(Br)c3)c2c1)C(C)C,40
2,COCC#CC(=O)Nc1ccc2ncc(C#N)c(Nc3cccc(Br)c3)c2c1,350
3,CCCN(CC#CC(=O)Nc1ccc2ncc(C#N)c(Nc3cccc(Br)c3)c2c1)CCC,80
4,COCCOCC#CC(=O)Nc1ccc2ncc(C#N)c(Nc3cccc(Br)c3)c2c1,390
5,CC#CC(=O)Nc1cc2c(Nc3cccc(Br)c3)c(C#N)cnc2cc1OC,8360
6,COc1cc2ncc(C#N)c(Nc3cccc(Br)c3)c2cc1NC(=O)C#CCN(C)C,120
7,COc1cc(NC(=O)/C=C/CN(C)C)cc2c(Nc3cccc(Br)c3)c(C#N)cnc12,2520
8,C=C(CN(C)C)C(=O)Nc1cc2c(Nc3ccc(F)c(Cl)c3)c(C#N)cnc2cc1OCC,90
9,COC[C@@H]1CCCN1CC#CC(=O)Nc1ccc2ncc(C#N)c(Nc3cccc(Br)c3)c2c1,540
10,COc1cc2ncc(C#N)c(Nc3cccc(Br)c3)c2cc1NC(=O)/C=C/CN(C)C,30
11,C=CC(=O)Nc1ccc2ncc(C#N)c(Nc3cccc(Br)c3)c2c1,440
12,CC#CC(=O)Nc1ccc2ncc(C#N)c(Nc3cccc(Br)c3)c2c1,5500
13,CN(C)C/C=C/C(=O)Nc1ccc2ncc(C#N)c(Nc3cccc(Br)c3)c2c1,180
14,CN(C)C/C=C/C(=O)Nc1ccc2ncc(C#N)c(Nc3ccc(F)c(Cl)c3)c2c1,50
15,C=CC(=O)Nc1cc2c(Nc3cccc(Br)c3)c(C#N)cnc2cc1OC,120
16,COCC#CC(=O)Nc1cc2c(Nc3cccc(Br)c3)c(C#N)cnc2cc1OC,290

# Molecular target: Receptor tyrosine-protein kinase erbB-2 (Homo sapiens, UniProt P04626)
# Assay: Concentration required to inhibit autophosphorylation of cytoplasmic domain of human epidermal growth factor receptor-2
# Details: not given
# Receptor tyrosine-protein kinase erbB-2, sequence (P04626 whole entry, the tested form may be a part): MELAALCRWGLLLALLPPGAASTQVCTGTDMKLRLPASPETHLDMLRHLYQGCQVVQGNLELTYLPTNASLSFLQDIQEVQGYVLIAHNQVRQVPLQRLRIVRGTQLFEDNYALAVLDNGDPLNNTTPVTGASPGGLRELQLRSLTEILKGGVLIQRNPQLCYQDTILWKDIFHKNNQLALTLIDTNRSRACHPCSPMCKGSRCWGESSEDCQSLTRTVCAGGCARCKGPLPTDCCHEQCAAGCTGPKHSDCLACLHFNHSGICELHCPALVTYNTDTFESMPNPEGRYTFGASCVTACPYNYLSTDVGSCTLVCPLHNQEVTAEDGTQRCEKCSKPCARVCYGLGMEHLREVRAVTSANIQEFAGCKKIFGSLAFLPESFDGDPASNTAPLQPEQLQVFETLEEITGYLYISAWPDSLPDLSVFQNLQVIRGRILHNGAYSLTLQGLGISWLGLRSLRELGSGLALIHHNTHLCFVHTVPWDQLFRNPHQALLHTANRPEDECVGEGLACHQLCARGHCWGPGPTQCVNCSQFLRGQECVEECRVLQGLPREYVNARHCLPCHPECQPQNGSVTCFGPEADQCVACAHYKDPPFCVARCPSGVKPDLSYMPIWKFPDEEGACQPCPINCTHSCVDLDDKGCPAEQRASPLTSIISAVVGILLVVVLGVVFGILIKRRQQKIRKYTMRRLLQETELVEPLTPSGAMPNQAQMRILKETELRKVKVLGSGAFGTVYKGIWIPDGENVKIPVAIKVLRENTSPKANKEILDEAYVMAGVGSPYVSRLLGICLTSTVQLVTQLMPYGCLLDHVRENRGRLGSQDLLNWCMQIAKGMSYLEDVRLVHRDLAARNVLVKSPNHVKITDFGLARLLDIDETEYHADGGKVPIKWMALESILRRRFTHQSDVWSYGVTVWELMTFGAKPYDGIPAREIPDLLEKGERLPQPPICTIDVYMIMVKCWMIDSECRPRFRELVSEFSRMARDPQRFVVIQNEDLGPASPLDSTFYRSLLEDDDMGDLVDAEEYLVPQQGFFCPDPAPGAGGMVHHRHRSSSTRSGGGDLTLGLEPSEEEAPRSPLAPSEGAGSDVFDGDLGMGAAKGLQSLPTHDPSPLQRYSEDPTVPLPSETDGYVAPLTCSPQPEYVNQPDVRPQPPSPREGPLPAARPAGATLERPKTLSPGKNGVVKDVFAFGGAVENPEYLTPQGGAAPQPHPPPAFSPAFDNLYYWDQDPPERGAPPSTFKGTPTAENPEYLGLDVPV
row,SMILES,IC50 [nM]
1,CCCN(CC#CC(=O)Nc1ccc2ncc(C#N)c(Nc3cccc(Br)c3)c2c1)CCC,370
2,COCCOCC#CC(=O)Nc1ccc2ncc(C#N)c(Nc3cccc(Br)c3)c2c1,450
3,C=C(CN(C)C)C(=O)Nc1cc2c(Nc3ccc(F)c(Cl)c3)c(C#N)cnc2cc1OCC,1210
4,COC[C@@H]1CCCN1CC#CC(=O)Nc1ccc2ncc(C#N)c(Nc3cccc(Br)c3)c2c1,1220
5,COc1cc2ncc(C#N)c(Nc3cccc(Br)c3)c2cc1NC(=O)/C=C/CN(C)C,5660
6,C=CC(=O)Nc1ccc2ncc(C#N)c(Nc3cccc(Br)c3)c2c1,1630
7,CC#CC(=O)Nc1ccc2ncc(C#N)c(Nc3cccc(Br)c3)c2c1,3870
8,CN(C)C/C=C/C(=O)Nc1ccc2ncc(C#N)c(Nc3cccc(Br)c3)c2c1,4160
9,CN(C)C/C=C/C(=O)Nc1ccc2ncc(C#N)c(Nc3ccc(F)c(Cl)c3)c2c1,1950
10,COCC#CC(=O)Nc1cc2c(Nc3cccc(Br)c3)c(C#N)cnc2cc1OC,380

# Further lines, results first:
row,IC50 [nM],SMILES
1,2120,CC#CC(=O)Nc1cc2c(Nc3cccc(Br)c3)c(C#N)cnc2cc1OC
2,9350,COc1cc(NC(=O)/C=C/CN(C)C)cc2c(Nc3cccc(Br)c3)c(C#N)cnc12
3,4680,C=CC(=O)Nc1cc2c(Nc3cccc(Br)c3)c(C#N)cnc2cc1OC
4,300,COCC#CC(=O)Nc1ccc2ncc(C#N)c(Nc3cccc(Br)c3)c2c1
5,320,CC(C)N(CC#CC(=O)Nc1ccc2ncc(C#N)c(Nc3cccc(Br)c3)c2c1)C(C)C
6,180,COc1cc2ncc(C#N)c(Nc3cccc(Br)c3)c2cc1NC(=O)C#CCN(C)C

# Test system: SW-620
# Assay: Concentration required to inhibit growth of human carcinoma colon (SW620) cell line
# Type: functional, cell-based
# Details: not given
row,SMILES,IC50 [nM]
1,CCCN(CC#CC(=O)Nc1ccc2ncc(C#N)c(Nc3cccc(Br)c3)c2c1)CCC,400
2,COCCOCC#CC(=O)Nc1ccc2ncc(C#N)c(Nc3cccc(Br)c3)c2c1,340
3,C=C(CN(C)C)C(=O)Nc1cc2c(Nc3ccc(F)c(Cl)c3)c(C#N)cnc2cc1OCC,320
4,COC[C@@H]1CCCN1CC#CC(=O)Nc1ccc2ncc(C#N)c(Nc3cccc(Br)c3)c2c1,4140
5,COc1cc2ncc(C#N)c(Nc3cccc(Br)c3)c2cc1NC(=O)/C=C/CN(C)C,1170
6,C=CC(=O)Nc1ccc2ncc(C#N)c(Nc3cccc(Br)c3)c2c1,3380
7,CC#CC(=O)Nc1ccc2ncc(C#N)c(Nc3cccc(Br)c3)c2c1,12300
8,CN(C)C/C=C/C(=O)Nc1ccc2ncc(C#N)c(Nc3cccc(Br)c3)c2c1,5480
9,CN(C)C/C=C/C(=O)Nc1ccc2ncc(C#N)c(Nc3ccc(F)c(Cl)c3)c2c1,880
10,COCC#CC(=O)Nc1cc2c(Nc3cccc(Br)c3)c(C#N)cnc2cc1OC,1770

# Second part, the compound after the results:
row,IC50 [nM],SMILES
1,7580,CC#CC(=O)Nc1cc2c(Nc3cccc(Br)c3)c(C#N)cnc2cc1OC
2,8970,COc1cc(NC(=O)/C=C/CN(C)C)cc2c(Nc3cccc(Br)c3)c(C#N)cnc12
3,1880,C=CC(=O)Nc1cc2c(Nc3cccc(Br)c3)c(C#N)cnc2cc1OC
4,520,COCC#CC(=O)Nc1ccc2ncc(C#N)c(Nc3cccc(Br)c3)c2c1
5,250,CC(C)N(CC#CC(=O)Nc1ccc2ncc(C#N)c(Nc3cccc(Br)c3)c2c1)C(C)C
6,300,COc1cc2ncc(C#N)c(Nc3cccc(Br)c3)c2cc1NC(=O)C#CCN(C)C

# Molecular target: Epidermal growth factor receptor (Homo sapiens, UniProt P00533)
# Details: not given
# Epidermal growth factor receptor, sequence (P00533 whole entry): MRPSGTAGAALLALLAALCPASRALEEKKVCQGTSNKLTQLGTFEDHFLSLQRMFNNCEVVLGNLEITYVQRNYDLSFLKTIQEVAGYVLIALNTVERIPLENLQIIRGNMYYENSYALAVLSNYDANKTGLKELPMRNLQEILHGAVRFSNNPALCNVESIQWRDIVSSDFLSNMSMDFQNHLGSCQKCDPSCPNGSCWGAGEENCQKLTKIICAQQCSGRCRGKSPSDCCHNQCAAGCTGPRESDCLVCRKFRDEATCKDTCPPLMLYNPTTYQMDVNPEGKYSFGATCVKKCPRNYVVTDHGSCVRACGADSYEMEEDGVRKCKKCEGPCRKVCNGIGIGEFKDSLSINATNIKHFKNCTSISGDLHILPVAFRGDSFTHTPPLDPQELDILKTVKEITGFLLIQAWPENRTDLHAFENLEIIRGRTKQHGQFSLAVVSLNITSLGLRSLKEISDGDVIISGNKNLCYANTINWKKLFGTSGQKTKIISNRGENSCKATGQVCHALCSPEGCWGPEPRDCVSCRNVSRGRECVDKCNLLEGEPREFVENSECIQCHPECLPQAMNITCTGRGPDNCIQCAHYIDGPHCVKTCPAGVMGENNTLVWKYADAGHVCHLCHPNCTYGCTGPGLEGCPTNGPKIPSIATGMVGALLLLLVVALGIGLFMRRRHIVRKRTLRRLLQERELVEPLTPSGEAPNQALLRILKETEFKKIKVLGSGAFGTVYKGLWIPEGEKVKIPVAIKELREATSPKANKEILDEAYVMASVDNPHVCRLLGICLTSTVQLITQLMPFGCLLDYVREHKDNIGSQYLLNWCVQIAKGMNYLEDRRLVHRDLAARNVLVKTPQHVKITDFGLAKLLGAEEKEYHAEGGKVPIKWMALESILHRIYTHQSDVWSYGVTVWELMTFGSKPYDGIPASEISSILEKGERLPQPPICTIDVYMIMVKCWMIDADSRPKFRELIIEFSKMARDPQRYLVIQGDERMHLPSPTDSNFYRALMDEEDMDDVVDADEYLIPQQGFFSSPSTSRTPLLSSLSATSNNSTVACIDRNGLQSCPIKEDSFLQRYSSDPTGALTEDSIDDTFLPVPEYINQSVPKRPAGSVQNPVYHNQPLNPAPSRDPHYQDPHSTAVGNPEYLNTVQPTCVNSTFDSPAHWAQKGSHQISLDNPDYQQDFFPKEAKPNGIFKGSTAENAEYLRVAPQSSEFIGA
row,SMILES,IC50 [nM]
1,CCCN(CC#CC(=O)Nc1ccc2ncc(C#N)c(Nc3cccc(Br)c3)c2c1)CCC,130
2,COCCOCC#CC(=O)Nc1ccc2ncc(C#N)c(Nc3cccc(Br)c3)c2c1,930
3,C=C(CN(C)C)C(=O)Nc1cc2c(Nc3ccc(F)c(Cl)c3)c(C#N)cnc2cc1OCC,560
4,COC[C@@H]1CCCN1CC#CC(=O)Nc1ccc2ncc(C#N)c(Nc3cccc(Br)c3)c2c1,150
5,COc1cc2ncc(C#N)c(Nc3cccc(Br)c3)c2cc1NC(=O)/C=C/CN(C)C,790
6,C=CC(=O)Nc1ccc2ncc(C#N)c(Nc3cccc(Br)c3)c2c1,590
7,CC#CC(=O)Nc1ccc2ncc(C#N)c(Nc3cccc(Br)c3)c2c1,940
8,CN(C)C/C=C/C(=O)Nc1ccc2ncc(C#N)c(Nc3cccc(Br)c3)c2c1,310
9,CN(C)C/C=C/C(=O)Nc1ccc2ncc(C#N)c(Nc3ccc(F)c(Cl)c3)c2c1,650
10,COCC#CC(=O)Nc1cc2c(Nc3cccc(Br)c3)c(C#N)cnc2cc1OC,790

# Now from value to compound:
row,IC50 [nM],SMILES
1,910,CC#CC(=O)Nc1cc2c(Nc3cccc(Br)c3)c(C#N)cnc2cc1OC
2,2880,COc1cc(NC(=O)/C=C/CN(C)C)cc2c(Nc3cccc(Br)c3)c(C#N)cnc12
3,960,COCC#CC(=O)Nc1ccc2ncc(C#N)c(Nc3cccc(Br)c3)c2c1
4,90,COc1cc2ncc(C#N)c(Nc3cccc(Br)c3)c2cc1NC(=O)C#CCN(C)C
